The source of these data is the RNAGym collection of RNA variant scans (doi:10.1126/science.aae0568).

Fewer inactive variants are shown than the library holds.

B1: tRNA (parent)
chain: GUUCCGUUGGCGUAAUGGUAACGCGUCUCCCUCCUAAGGAGAAGACUGCGGGUUCGAGUCCCGUACGGAACG

The series covers variants of B1. Description: yeast fitness relative to wild type (ratio to wild type); higher = fitter; tRNA-Arg(CCU), competitive growth, 37 C, YPD. The essentials:
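Amplicons of the tRNA-Arg(CCU) gene were sequenced, 100-nucleotide paired-end, from the start population and from each end population of a pooled yeast competition. The competition, in six parallel replicates, lasted 24 hours in YPD at 37°C. Fitness relative to wild type was calculated from changes in genotype frequencies. Genotypes had to have ≥ 100 starting reads, and estimates < 0.5 were set to 0.5.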
GUUCCGUCGGCGUAAUGGUAACGCGUCUCCGUCCUAAGGAGAAGGCUGCGGGUUCGAGUCCGGUACGGAACG [U8C C31G A45G C62G]: the yeast fitness was no more than 0.5. As for GUUCCGUUGGCGUAAUGGUAACGCGUCUCCCCCCUACGGAGAAGACUGCGGGUUCGAGUCCCGUACGGAACG [U32C A37C], the figure is 0.771; as for GUUCCGUUGACGUAAUGGUAACGCGUCUCCCUCCUAAGGAGAAGACUGCGGGUUCGAGUGCCGUACGGGACG [G10A C60G A69G], 0.616; as for GUUCCGUUGGCGUAAUGGUAACGCGUCUCCCUCCUAAGGAGUAGACUGCGGGUUCGAGUCCCGUAUGGAACG [A42U C66U], 0.793. As for GUUCCGUUGGCGUAAUGGUAACGCGUCUCCCUCCUGAGGAGAAGACUGCGGAUUCGAGUCCCGUAAGGUACG [A36G G52A C66A A69U], the figure is no more than 0.5; as for GUUCCGUUGCAGUAAUGGUAACGCGUCUCCCUCCUAAGGAGAAGACUGGGGGUUAGAGUCCCGUACGGAACG [G10C C11A C49G C55A], no more than 0.5. With GUUCCGUUGGCGUCAUGGUAACGUGUCUCCCUCCUAAGGAGAAGACUGCGGGUUCGAGUCCCGUACGGAACG [A14C C24U], the yeast fitness is 0.666.

Take GUUCCGUUAGCGUAAUGGUAACGCGCCUCCCUCCUAAGGAGAAGACUGUGGGUUCGAGUCCCGUACGGAACG [G9A U26C C49U]: the yeast fitness was 0.685. The result for GUUCCGUUGGCGUAAUGGUAACGCGUAUCCCUCCUAAGGAGAAGACUGCGGGUUCGAGUCACGUACCGAACG [C27A C61A G67C] reads no more than 0.5; that for GUUCCGUUGGCGUAAUGGUAACGCGUCUCCCUCCUAAGGAGAAGACUGUGGGUUCGACUCCGGUACGGCACG [C49U G58C C62G A69C], 0.559. On to GUUCCGUUGGCGUAAUGGUAACGCGUCUCCCUCCUAAGGAGAAGCCUGCGGGUUCGAGUCCCGCCCGGAACG [A45C U64C A65C], for which the yeast fitness stood at 0.965. The result for GUUCCGUUGGCGUAAUGGCAACGCCUCUCCCUCCUAAGGAGAAGACUGCGCGUUCGAGUUCCGUACAGAACG [U19C G25C G51C C60U G67A] reads 0.545; that for GUUCCGUUGGCGUAAUGGUAACGCGUCUCCCUCCUAAGGAGAAGACUGCGGGGUCGAGUCCCGGACGGCACG [U53G U64G A69C], 0.841. The result for GUUCCGUUGGUGUAAUGGUAAAGCGUCUCCCUCCUAAGGAGAAGACUGCGGGUUCGAGUCCCGUACGGAACG [C11U C22A] reads 0.882; that for GUUCCGUUGGCGUAAUAGUAACGCGUCUCCCUCCUAAGGAGAAGGCUGCGGGUUCGAGUCCCGUACGGAACG [G17A A45G], 0.875; that for GUUCCGUUGGCGUAAUGGUAACGCGUCUCCCUCCUAAGGAGAAGACUGCGGGUUCUACUCCCGUACGGAACG [G56U G58C], 0.75.

For the variant GUUCCGUUGGCGUAAUGGUAACGCGUCUCCCUCAUAAGGUGAAGACUGCGGGUUCGAGUCCCGUACAGAACG [C34A A40U G67A], the yeast fitness was no more than 0.5.

As for GUUUCGUUGGCGUAAUGGUAACGCGUCUACCUCCUAAGGAGAAGACUGCGGCUUAGAGGCCCGUACGGAACG [C4U C29A G52C C55A U59G], the yeast fitness was found to be 0.554.

GUUCCGUUGGCGUAAUGGUAACGCGUCUCCUUUCUACGGAGAAGACUGCGGGUUCGAGUCCCGUACGGAACG [C31U C33U A37C]: the yeast fitness is no more than 0.5. As for GUUCCGUUAGUGUAAUGGUAACGCGUCUCCCUCCUAAGGAGAAGACUGCGGGUUCGAGUCCCGUACCGAACG [G9A C11U G67C], the figure is 0.697; as for GUUCCGUUGGCGUAAUGGUAACGCGUCUCCCUCCUAAGGAGAAGACUGCGGGUUCGACUCUCGUAUGGAACG [G58C C61U C66U], 0.621. For the variant GUUCCGUUGGCGUAAUGGAAACGCGUCUCCCUCCUAUGGAGAAGACUGCGGGUUCGAGUCCCGUACGGAACG [U19A A37U], the yeast fitness was found to be 0.747.

On to GUUCCGUUGGCGUAAUGGUUACGCGUCUUGCUCAAAAGGAGAAGACUCCGGGUUCGAGUCCCGUACGGAACG [A20U C29U C30G C34A U35A G48C], for which the yeast fitness was no more than 0.5. As for GUUCCGUUGGCGUAAUGGUAACGCGUGUGCCUCCUAAGGUGAAGCCUGCGGGUUCGUGUCCCGUACGGAACG [C27G C29G A40U A45C A57U], the figure is no more than 0.5; as for GUUCCGUUGGCGUAAUGGUAACGAGUCUCCCUCCUCAGGAAAAGACUGCGGGCUCGAGUCCCGUACGGAACG [C24A A36C G41A U53C], no more than 0.5.

Consider GUUCCGUUGGCGUAAUGGUAACGCGUCUCCCUCCUAAGGAGAAGACUGCGGGUUUGAGUGCCGUACGGAACG [C55U C60G], for which the yeast fitness is no more than 0.5. For the variant GUUCCGUUGGCGUAAUGGUGACGCGUCUCCCUCCUAAGGAGAAGACCGCGGGUGCGAGUCCCGUAGGGAACG [A20G U47C U54G C66G], the yeast fitness is no more than 0.5. As for GUUCCGUUGGCGUUAUGGUAGCGCAUCUCCCUCGUAAGGAGAAGACUGCGGGUUCGUGUCCCGUACGGUACG [A14U A21G G25A C34G A57U A69U], the figure is no more than 0.5. Consider GUUCUGUUGGAGUAAUGGUAACGCGACUUAUUCCUAAGGAGAAGACUGCGGGUUCGAGUUUCGUACGGAACG [C5U C11A U26A C29U C30A C31U C60U C61U], for which the yeast fitness is no more than 0.5. GUUCCGUUAGCGUAAUGGUAACCCGUCUCCCUCCUAAGGAGAAGGCUGCGGGUUCGAGUCCCGUACGGAACG [G9A G23C A45G]: the yeast fitness was 0.575.

Turning to GUUCCGUUGGCGUAAUGGUAACGCGUCUCCCUCCCAAGGAGAAGACUGCGGGUUCGAGUCCUGUACGGAACG [U35C C62U], the yeast fitness stood at 0.882. As for GUUCCGUUGACGUAAUGGUAACGCGUCUCCCUCCUAAGGAGAAGACUGCGGGUUCGAAUCCCGUACGGAACG [G10A G58A], the figure is 0.767. Take GUUCGGUUGGCGUAAUGGUAACGCGGCUCCCUCGUAAGGCGAAGAUUGGGGGUUCGAGUCCCGUACGGAACG [C5G U26G C34G A40C C46U C49G]: the yeast fitness was 0.558. As for GUUCCGUUGGCGUAAUGGGUACGCGUAUCCCUCCUAAGGAGAAGACUGCGGGUUCGAGUCCCGUACGGAACG [U19G A20U C27A], the figure is 0.587; as for GUUCCGUUGGCGUAAUGGUAACGCGUCUCUCUCCAAAGGAGAAGACUGCGGGUUCGAGUCCAGUACGGAACG [C30U U35A C62A], no more than 0.5; as for GUUUCGUUGGCGUAAUGGUUACGCGUCUCCCUCCAAAAGAGAAGACUGCGGGUUCGAGUCCCGUACGGAACG [C4U A20U U35A G38A], no more than 0.5. The result for GUUCGGUUGGCGUAAUGGUAACGCGUCUCCCUCCUAAGGAGAAGACUGCGGGUUCGAGUCCAGUACGGAACG [C5G C62A] reads 0.697; that for GUUCCGUUGCCGUAAUGGUAACGCGAUUCCCUCUUAAGGAGAAGACUGUGGGUUCGAGUCCCGUACGGAACG [G10C U26A C27U C34U C49U], 0.602.
